From ChEMBL document CHEMBL3868583, “6-Aryl substituted 4-(4-cyanomethyl) phenylamino quinazolines as a new class of isoform-selective PI3K-alpha inhibitors” (Eur J Med Chem, 2016)
≈ marks a conversion by molar mass, not a printed value.

Experiments:
[1] = Cytotoxicity against human A375 cells assessed as cell growth inhibition after 48 hrs by MTT assay; format: functional; conditions: A-375, 48 h
Summary of the method: (§1)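 MTT assay: 3 × 10^3 cells/well seeded, compounds added after 24 h at final […], 48 h exposure. MTT (2.5 mg/mL in PBS) added, formazan dissolved in DMSO, absorbance 570 nm. Viability as % of untreated; three independent experiments, mean ± SD.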

[2] = target: Phosphatidylinositol 4,5-bisphosphate 3-kinase catalytic subunit alpha isoform (Homo sapiens, UniProt P42336); test: Inhibition of PI3Kalpha (unknown origin) using diC8 PIP2 as substrate at 0.5 uM after 80 mins by ADP-glo assay
Phosphatidylinositol 4,5-bisphosphate 3-kinase catalytic subunit alpha isoform, sequence (P42336 whole entry, canonical isoform): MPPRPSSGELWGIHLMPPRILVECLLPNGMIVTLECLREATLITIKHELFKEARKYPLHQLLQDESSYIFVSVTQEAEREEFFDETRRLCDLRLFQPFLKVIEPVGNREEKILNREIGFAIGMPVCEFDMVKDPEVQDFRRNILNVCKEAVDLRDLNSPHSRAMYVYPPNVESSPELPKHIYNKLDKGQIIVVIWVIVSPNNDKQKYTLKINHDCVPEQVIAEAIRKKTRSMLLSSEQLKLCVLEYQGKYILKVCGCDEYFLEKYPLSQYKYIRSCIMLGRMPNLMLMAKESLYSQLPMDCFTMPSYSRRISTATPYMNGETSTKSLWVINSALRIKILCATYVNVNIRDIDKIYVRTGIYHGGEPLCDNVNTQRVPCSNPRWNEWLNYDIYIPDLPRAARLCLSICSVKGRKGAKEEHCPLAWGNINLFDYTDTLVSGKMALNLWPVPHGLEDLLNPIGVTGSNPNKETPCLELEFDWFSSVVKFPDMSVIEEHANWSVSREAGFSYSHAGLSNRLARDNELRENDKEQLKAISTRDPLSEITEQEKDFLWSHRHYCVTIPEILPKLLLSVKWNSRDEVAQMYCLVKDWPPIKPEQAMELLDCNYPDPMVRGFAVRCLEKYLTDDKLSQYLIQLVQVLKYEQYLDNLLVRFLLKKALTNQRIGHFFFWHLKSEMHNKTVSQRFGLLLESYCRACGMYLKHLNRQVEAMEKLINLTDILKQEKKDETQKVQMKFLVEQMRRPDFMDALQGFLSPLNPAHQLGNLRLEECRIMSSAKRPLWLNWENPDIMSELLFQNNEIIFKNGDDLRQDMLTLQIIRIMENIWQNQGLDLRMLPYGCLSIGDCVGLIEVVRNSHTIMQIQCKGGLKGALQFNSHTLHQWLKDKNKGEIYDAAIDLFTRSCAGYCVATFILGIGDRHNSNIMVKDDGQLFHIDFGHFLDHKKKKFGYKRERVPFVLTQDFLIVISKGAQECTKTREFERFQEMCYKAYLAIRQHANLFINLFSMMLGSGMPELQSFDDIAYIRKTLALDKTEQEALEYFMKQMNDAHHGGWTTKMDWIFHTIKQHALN

[3] = Cytotoxicity against human HL60 cells assessed as cell growth inhibition after 48 hrs by MTT assay; format: functional; conditions: HL-60, 48 h; summary of the method: as §1
[4] = Cytotoxicity against human MCF7 cells assessed as cell growth inhibition after 48 hrs by MTT assay; format: functional; conditions: MCF7, 48 h; summary of the method: as §1
Homo sapiens [5] = species: Homo sapiens; test: Selectivity ratio of IC50 for PI3Kbeta (unknown origin) to IC50 for PI3Kalpha (unknown origin)
[6] = Cytotoxicity against human PANC1 cells assessed as cell growth inhibition after 48 hrs by MTT assay; format: functional; conditions: PANC-1, 48 h; summary of the method: as §1
[7] = Cytotoxicity against human PC3 cells assessed as cell growth inhibition after 48 hrs by MTT assay; format: functional; conditions: PC-3, 48 h; summary of the method: as §1
Homo sapiens [8] = species: Homo sapiens; test: Selectivity ratio of IC50 for PI3Kdelta (unknown origin) to IC50 for PI3Kalpha (unknown origin)
Homo sapiens [9] = species: Homo sapiens; test: Selectivity ratio of IC50 for PI3Kgamma (unknown origin) to IC50 for PI3Kalpha (unknown origin)
[10] = Thermodynamic equilibrium solubility of compound in simulated gastric fluid up to 300 ug after 4 hrs by UV absorbance method; format: ADME; conditions: read-out: Therm_solubility
Summary of the method: (§2)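 Methanol stock evaporated in wells to give 1–300 µg solid; 200 µl medium (water, PBS, SGF or SIF) added, shaken 300 rpm 4 h at 25 ± 1 °C, equilibrated overnight, centrifuged; supernatant UV absorbance at λmax; saturation point from concentration–absorbance curve; triplicate.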

[11] = Thermodynamic equilibrium solubility of compound in PBS up to 300 ug after 4 hrs by UV absorbance method; format: physicochemical; conditions: read-out: Therm_solubility; summary of the method: as §2
[12] = Thermodynamic equilibrium solubility of compound in water up to 300 ug after 4 hrs by UV absorbance method; format: physicochemical; conditions: read-out: Therm_solubility; summary of the method: as §2
[13] = Thermodynamic equilibrium solubility of compound in simulated intestinal fluid up to 300 ug after 4 hrs by UV absorbance method; format: ADME; conditions: read-out: Therm_solubility; summary of the method: as §2

| Structure (SMILES) | inhibition [2] [%] | Ratio IC50 (Homo sapiens [5]) | Ratio IC50 (Homo sapiens [8]) | Ratio IC50 (Homo sapiens [9]) | solubility thermodynamic at 4 h [10] [µg/mL] | solubility thermodynamic at 4 h [11] [µg/mL] | solubility thermodynamic at 4 h [12] [µg/mL] | solubility thermodynamic at 4 h [13] [µg/mL] | GI50 [1] [µM] | GI50 [3] [µM] | GI50 [4] [µM] | GI50 [6] [µM] | GI50 [7] [µM] |
| --- | --- | --- | --- | --- | --- | --- | --- | --- | --- | --- | --- | --- | --- |
| N#CCc1ccc(Nc2ncnc3ccc(-c4cccc5c4sc4ccccc45)cc23)cc1 |  |  |  |  |  |  |  |  | 34 | 31 | 34 | 33 | 18 |
| N#CCc1ccc(Nc2ncnc3ccc(-c4cc5ccccc5s4)cc23)cc1 | 2.7 |  |  |  |  |  |  |  | 14 | 14 | 8 | 24 | 13 |
| N#CCc1ccc(Nc2ncnc3ccc(-c4cnc5ccccc5c4)cc23)cc1 |  |  |  |  |  |  |  |  | 89 | 44 | 32 | 90 | 23 |
| N#CCc1ccc(Nc2ncnc3ccc(-c4ccc(-c5ccccc5)cc4)cc23)cc1 |  |  |  |  |  |  |  |  | 13 | 16 | 29 | 30 | 10 |
| N#CCc1ccc(Nc2ncnc3ccc(-c4ccc(OCc5ccc(F)cc5)cc4)cc23)cc1 | 11 |  |  |  |  |  |  |  | 16 | 14 | 12 | 13 | 13 |
| N#CCc1ccc(Nc2ncnc3ccc(-c4cccc5c4oc4ccccc45)cc23)cc1 | 1.5 |  |  |  |  |  |  |  | 36 | 12 | 27 | 31 | 16 |
| Cc1ccccc1-c1ccc2ncnc(Nc3ccc(CC#N)cc3)c2c1 | 4.1 |  |  |  |  |  |  |  | 32 | 36 | > 100 | 68 | 38 |
| CCOc1ccc(-c2ccc(-c3ccc4ncnc(Nc5ccc(CC#N)cc5)c4c3)cc2)cc1 |  |  |  |  |  |  |  |  | 30 | 16 | 26 | 33 | 17 |
| N#CCc1ccc(Nc2ncnc3ccc(-c4ccccc4C=O)cc23)cc1 | 1.3 |  |  |  |  |  |  |  | 39 | 42 | 91 | 90 | 21 |
| N#CCc1ccc(Nc2ncnc3ccc(-c4ccc(-c5ccccc5)cc4F)cc23)cc1 | 20.3 |  |  |  |  |  |  |  | 32 | 16 | 13 | 33 | 14 |

The next lines start with results.

| inhibition [2] [%] | Ratio IC50 (Homo sapiens [5]) | Ratio IC50 (Homo sapiens [8]) | Ratio IC50 (Homo sapiens [9]) | solubility thermodynamic at 4 h [10] [µg/mL] | solubility thermodynamic at 4 h [11] [µg/mL] | solubility thermodynamic at 4 h [12] [µg/mL] | solubility thermodynamic at 4 h [13] [µg/mL] | Structure (SMILES) | GI50 [1] [µM] | GI50 [3] [µM] | GI50 [4] [µM] | GI50 [6] [µM] | GI50 [7] [µM] |
| --- | --- | --- | --- | --- | --- | --- | --- | --- | --- | --- | --- | --- | --- |
| 36.4 | 1 | 1 |  |  |  |  |  | C=Cc1ccc(-c2ccc3ncnc(Nc4ccc(CC#N)cc4)c3c2)cc1 | 27 | 16 | 11 | 32 | 34 |
| 44 | > 37 | > 37 | 0.5 |  |  |  |  | CC(=O)c1ccc(-c2ccc3ncnc(Nc4ccc(CC#N)cc4)c3c2)cc1 | 32 | 28 | 45 | 13 | 24 |
| 8.2 |  |  |  |  |  |  |  | N#CCc1ccc(Nc2ncnc3ccc(-c4ccc5ccccc5c4)cc23)cc1 | 31 | 25 | 16 | 48 | 22 |
| 48.6 | > 31.1 | > 31.1 | 0.6 |  |  |  |  | N#CCc1ccc(Nc2ncnc3ccc(-c4ccc5c(c4)OCO5)cc23)cc1 | 24 | 27 | 34 | 33 | 7 |
| 17 |  |  |  |  |  |  |  | N#CCc1ccc(Nc2ncnc3ccc(-c4ccc(F)cc4F)cc23)cc1 | 9 | 7 | 10 | 21 | 28 |
| 16.4 |  |  |  |  |  |  |  | CC(=O)Nc1cccc(-c2ccc3ncnc(Nc4ccc(CC#N)cc4)c3c2)c1 | 24 | 32 | 23 | 40 | 27 |
| 29.8 |  |  |  |  |  |  |  | N#CCc1ccc(Nc2ncnc3ccc(-c4cc5ccccc5o4)cc23)cc1 | 10 | 17 | 9 | 28 | 8 |
| 38.1 | > 22.2 | > 22.2 | 1.9 |  |  |  |  | N#CCc1ccc(Nc2ncnc3ccc(-c4cccc([N+](=O)[O-])c4)cc23)cc1 | 23 | 15 | 12 | 7 | 29 |
| 45.6 | > 14.2 | > 14.2 | 0.5 |  |  |  |  | N#CCc1ccc(Nc2ncnc3ccc(-c4ccncc4)cc23)cc1 | 35 | 32 | 32 | 39 | 76 |
| 69.9 | 5.8 | 2.3 | 16 | 125 (≈ 355 µM) | 5 (≈ 14.2 µM) | 5 (≈ 14.2 µM) | 5 (≈ 14.2 µM) | N#CCc1ccc(Nc2ncnc3ccc(-c4cccc(O)c4)cc23)cc1 | 28 | 24 | 15 | 36 | 37 |
| 33 | > 29.2 | > 29.2 | 4 |  |  |  |  | N#CCc1ccc(Nc2ncnc3ccc(-c4ccc5c(c4)OCCO5)cc23)cc1 | 27 | 21 | 34 | 32 | 34 |
